Source: ChEMBL document CHEMBL4145680, “Tau-Centric Multitarget Approach for Alzheimer's Disease: Development of First-in-Class Dual Glycogen Synthase Kinase 3β and Tau-Aggregation Inhibitors” (J Med Chem, 2018)
Active and inactive are the calls of the source.

Experiments:
[1] = molecular target: T1, Glycogen synthase kinase-3 beta (Homo sapiens, UniProt P49841); assay: Inhibition of GSK3beta (unknown origin) at 10 uM using GS-2 peptide substrate incubated for 30 mins by kinase-Glo luminescent assay
How it was run: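 Human recombinant GSK-3β, 20 ng, in 50 mM HEPES pH 7.5 with 1 mM EDTA, 1 mM EGTA and Mg acetate. Substrate prephosphorylated GS-2 peptide 25 µM with 1 µM ATP; DMSO ≤1%. Incubated 30 min at 30 °C, then Kinase-Glo luminescence read after 10 min. Activity scaled between no-inhibitor and full-inhibition reference controls.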
Target sequence in this assay (P49841 whole entry, looked up): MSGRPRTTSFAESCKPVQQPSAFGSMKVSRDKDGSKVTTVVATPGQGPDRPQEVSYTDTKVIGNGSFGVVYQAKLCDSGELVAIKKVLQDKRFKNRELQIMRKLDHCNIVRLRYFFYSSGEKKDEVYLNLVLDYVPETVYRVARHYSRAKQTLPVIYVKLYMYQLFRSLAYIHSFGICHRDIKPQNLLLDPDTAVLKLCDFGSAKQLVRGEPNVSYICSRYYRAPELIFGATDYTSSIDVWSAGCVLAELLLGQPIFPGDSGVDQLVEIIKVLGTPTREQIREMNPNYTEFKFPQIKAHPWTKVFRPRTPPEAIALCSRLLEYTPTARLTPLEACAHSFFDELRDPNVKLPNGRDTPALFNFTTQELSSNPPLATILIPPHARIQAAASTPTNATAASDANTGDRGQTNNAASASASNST

[2] = molecular target: T1, Glycogen synthase kinase-3 beta; assay: Inhibition of GSK3beta (unknown origin) using GS-2 peptide substrate incubated for 30 mins by kinase-Glo luminescent assay
How it was run: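 Human recombinant GSK-3β, 20 ng, in 50 mM HEPES pH 7.5 with 1 mM EDTA, 1 mM EGTA and Mg acetate. Incubated 30 min at 30 °C, then Kinase-Glo luminescence read after 10 min. Activity scaled between no-inhibitor and full-inhibition reference controls.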
Target sequence in this assay (P49841 whole entry): as the sequence (P49841 whole entry, looked up) above

[3] = molecular target: T1, Glycogen synthase kinase-3 beta; assay: Inhibition of GSK3beta (unknown origin) pre-incubated for 30 mins followed by ULight-GS (Ser641/pSer657) peptide substrate addition and measured after 1 hr by TR-FRET assay
Target sequence in this assay (P49841 whole entry): as the sequence (P49841 whole entry, looked up) above

[4] = molecular target: T1, Glycogen synthase kinase-3 beta; assay: Reversible inhibition of GSK3beta (unknown origin) pre-incubated for 30 mins followed by 100 fold dilution into buffer containing ULight-GS (Ser641/pSer657) peptide substrate and cofactors by TR-FRET assay based jump-dilution assay
Target sequence in this assay (P49841 whole entry, looked up): as above

[5] = molecular target: T1, Glycogen synthase kinase-3 beta; assay: Competitive inhibition of GSK3beta (unknown origin) at 10 uM using fixed level of GS-2 peptide substrate and varying ATP levels incubated for 30 mins by kinase-Glo luminescent assay
How it was run: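 Human recombinant GSK-3β, 20 ng per reaction, in HEPES pH 7.5 buffer with EDTA, EGTA and Mg acetate. GS-2 prephosphorylated peptide held at 25 µM; ATP varied from 1 to 50 µM along with inhibitor level. 30 min at 30 °C, then Kinase-Glo luminescence read after 10 min. Lineweaver–Burk double-reciprocal analysis; means of two experiments, each run in triplicate.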
Target sequence in this assay (P49841 whole entry, looked up): as above

[6] = Permeability in pH 7.4 PBS incubated for 2.5 hrs by PAMPA-BBB assay; type: ADME; conditions: read-out: permeability
How it was run: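 PAMPA-BBB: donor filter coated with porcine brain lipid in dodecane (20 mg/mL). Compounds in PBS pH 7.4/EtOH 70:30, acceptor filled with the same. Sandwich incubated 2.5 h at 25 °C, then donor and acceptor concentrations measured by UV at 3–5 wavelengths, 3 wells, two runs. Ten reference drugs included for validation.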

[7] = test system: Cerebellar granule neurone; assay: Neurotoxicity in rat primary cerebellar granule neurons assessed as reduction in cell viability at 50 uM incubated for 24 hrs by MTT assay; type: toxicity
How it was run: (§1)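 Cerebellar granule neurons from 7-day-old rat pups, plated on poly-L-lysine at 3 × 10^5 cells/well in BME with FBS and 25 mM KCl. Cytosine arabinoside 10 µM added at 16 h. At 7 days in vitro, switched to serum-free BME with 25 mM KCl and treated 24 h at 0, 5, 25 or 50 µM. MTT 0.1 mg/mL for 20 min at 37 °C, A570. Mean ± SE of ≥3 experiments in triplicate, as % of control.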

[8] = test system: Cerebellar granule neurone; assay: Neurotoxicity in rat primary cerebellar granule neurons assessed as reduction in cell viability at 5 to 25 uM incubated for 24 hrs by MTT assay; type: toxicity; how it was run: as §1
[9] = Hepatotoxicity in human HepG2 cells assessed as reduction in cell viability at 5 to 50 uM incubated for 24 hrs by MTT assay; type: toxicity, cell-based; conditions: hepg2, 24 h
How it was run: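 HepG2 cells grown in DMEM with 10% FBS at 37 °C, 5% CO2, seeded at 0.5 × 10^5 cells/well and left 24 h. Exposed in serum-free DMEM for 24 h (concentrations listed as 0, 10, 25, 50 µM; elsewhere 0, 5, 25, 50 µM). MTT 0.1 mg/mL for 10 min at 37 °C in the dark. Formazan dissolved in Tris/Triton X-100, A570. Mean ± SE of ≥3 experiments in triplicate; reported as % of control.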

[10] = Inhibition of AcPHF6 peptide aggregation in pH 7.4 phosphate buffer at 10 uM by atomic force microscopy
How it was run: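 AcPHF6 500 µM in water diluted to 50 µM in 50 mM phosphate pH 7.4, ±10 µM compound, no ThT. Incubated 80 min at 25 °C with 10 s shaking at 400 rpm each minute. Ultrafiltered (30 kDa cut-off), buffer exchanged to water, and the retained high-MW fraction adsorbed on mica. Imaged by PeakForce tapping-mode AFM.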

[11] = Inhibition of tau K18 fragment peptide aggregation assessed as induction of delay in […] self aggregation at 1 to 10 uM measured every 15 mins by ThT fluorescence assay based RT-QuIC analysis
How it was run: (§2)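 Tau K18 21 µM with heparin 0.015 mg/mL, 0.1 mM DTT and 10 µM ThT in PBS, with compound at 1, 5 or 10 µM or 1% DMSO; triplicate. Cycled 1 min shaking at 300 rpm and 14 min rest at 37 °C. ThT read every 15 min (ex 450, em 480 nm). Inhibition from mean plateau fluorescence.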

[12] = Inhibition of tau K18 fragment peptide aggregation assessed as reduction in […] self aggregation at 1 to 10 uM measured every 15 mins by ThT fluorescence assay based RT-QuIC analysis; how it was run: as §2
[13] = molecular target: Microtubule-associated protein tau (Homo sapiens) (UniProt P10636); assay: Inhibition of heparin-induced full-length 2N4R tau self aggregation (unknown origin) assessed as induction of delay in aggregation at 10 uM by ThT fluorescence assay based RT-QuIC analysis
Chain of Microtubule-associated protein tau (Homo sapiens) (P10636 whole entry): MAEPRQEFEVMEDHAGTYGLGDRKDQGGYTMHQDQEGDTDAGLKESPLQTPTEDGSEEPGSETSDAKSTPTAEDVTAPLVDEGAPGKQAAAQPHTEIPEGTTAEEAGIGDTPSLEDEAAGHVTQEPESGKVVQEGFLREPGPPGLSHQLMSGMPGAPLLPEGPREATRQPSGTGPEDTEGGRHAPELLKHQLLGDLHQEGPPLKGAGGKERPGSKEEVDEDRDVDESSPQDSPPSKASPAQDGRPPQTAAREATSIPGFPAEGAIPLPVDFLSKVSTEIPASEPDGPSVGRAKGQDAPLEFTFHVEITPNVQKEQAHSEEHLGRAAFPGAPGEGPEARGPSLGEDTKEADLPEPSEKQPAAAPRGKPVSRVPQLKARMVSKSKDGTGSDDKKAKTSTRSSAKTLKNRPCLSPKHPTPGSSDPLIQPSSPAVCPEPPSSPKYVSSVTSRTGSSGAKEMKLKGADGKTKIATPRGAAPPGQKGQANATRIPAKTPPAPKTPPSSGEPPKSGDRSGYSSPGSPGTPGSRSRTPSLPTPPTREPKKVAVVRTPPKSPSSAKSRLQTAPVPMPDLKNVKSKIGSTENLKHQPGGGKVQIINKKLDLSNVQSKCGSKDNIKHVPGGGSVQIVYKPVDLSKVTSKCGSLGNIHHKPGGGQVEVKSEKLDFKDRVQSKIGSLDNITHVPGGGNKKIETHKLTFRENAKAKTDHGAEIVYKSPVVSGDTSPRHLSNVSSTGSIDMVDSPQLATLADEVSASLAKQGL
How it was run: (§3)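 Full-length 2N4R tau 20 µM with heparin 0.02 mg/mL, 0.5 mM DTT and 10 µM ThT in PBS, ±10 µM compound; 1% DMSO control. Cycled 1 min shaking at 600 rpm and 1 min rest at 42 °C. ThT read every 2 min (ex 450, em 480 nm).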

[14] = molecular target: Microtubule-associated protein tau (Homo sapiens) (UniProt P10636); assay: Inhibition of heparin-induced full-length 2N4R tau self aggregation (unknown origin) assessed as reduction in formed aggregates level at 10 uM by ThT fluorescence assay based RT-QuIC analysis; how it was run: as §3
[15] = molecular target: T1, Glycogen synthase kinase-3 beta; assay: Inhibition of okadaic acid-induced GSK-3beta-mediated tau hyperphosphorylation in human SH-SY5Y cells assessed as increase in cell viability pre-incubated for 1 hr before okadaic acid stimulation for 24 hrs by MTT assay; type: cell-based
How it was run: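 SH-SY5Y cells grown in DMEM with 10% FBS, seeded at 60000 per well and used 48 h later. Compound given 1 h before 30nM okadaic acid, then 24 h incubation. Viability by MTT, 0.5mg/mL for at least 4 h, formazan dissolved in DMSO, absorbance at 595 nm. Expressed relative to control (=100); n=6 from three independent experiments.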
Target sequence in this assay (P49841 whole entry, looked up): as the sequence (P49841 whole entry, looked up) above

[16] = molecular target: T1, Glycogen synthase kinase-3 beta; assay: Inhibition of GSK3beta (unknown origin) at 10 uM
How it was run: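 Human recombinant GSK-3β (20 ng) with 25 µM GS-2 prephosphorylated peptide and 1 µM ATP in 50 mM HEPES pH 7.5, 1 mM EDTA, 1 mM EGTA, Mg acetate. DMSO at most 1%. 30 min at 30 °C; reaction stopped with Kinase-Glo, luminescence read after 10 min. Activity scaled between no inhibitor and full inhibition by a reference inhibitor.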
Target sequence in this assay (P49841 whole entry, looked up): as above

[17] = molecular target: Casein kinase I isoform delta (Homo sapiens) (UniProt P48730); assay: Inhibition of human recombinant CK1delta at 10 uM incubated for 60 mins by Kinase-Glo assay
Chain of Casein kinase I isoform delta (Homo sapiens) (P48730 whole entry, looked up, canonical isoform): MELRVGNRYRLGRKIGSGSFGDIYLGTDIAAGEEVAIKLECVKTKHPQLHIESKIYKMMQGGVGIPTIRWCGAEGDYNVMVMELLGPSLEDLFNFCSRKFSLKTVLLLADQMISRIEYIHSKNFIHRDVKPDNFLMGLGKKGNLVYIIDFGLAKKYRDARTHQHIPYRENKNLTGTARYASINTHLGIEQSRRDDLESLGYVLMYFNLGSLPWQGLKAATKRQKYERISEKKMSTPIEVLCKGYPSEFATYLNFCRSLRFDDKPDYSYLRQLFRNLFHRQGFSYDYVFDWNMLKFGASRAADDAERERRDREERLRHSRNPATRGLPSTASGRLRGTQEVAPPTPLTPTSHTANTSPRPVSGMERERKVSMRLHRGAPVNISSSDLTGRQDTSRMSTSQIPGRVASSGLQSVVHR
How it was run: (§4)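 Human recombinant CK1δ or CK1ε, 16 ng, in 50 mM HEPES pH 7.5 with 10 mM MgCl2, 1 mM EGTA and Brij-35. Substrate 0.1% casein with 4 µM ATP; compound diluted to 10 µM before addition, DMSO ≤1%. Incubated 60 min at 30 °C, then Kinase-Glo luminescence read. Inhibition relative to no-inhibitor activity; mean of two experiments.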

[18] = molecular target: Casein kinase I isoform epsilon (Homo sapiens) (UniProt P49674); assay: Inhibition of human recombinant CK1epsilon at 10 uM incubated for 60 mins by Kinase-Glo assay; how it was run: as §4
Chain of Casein kinase I isoform epsilon (Homo sapiens) (P49674 whole entry, looked up, canonical isoform): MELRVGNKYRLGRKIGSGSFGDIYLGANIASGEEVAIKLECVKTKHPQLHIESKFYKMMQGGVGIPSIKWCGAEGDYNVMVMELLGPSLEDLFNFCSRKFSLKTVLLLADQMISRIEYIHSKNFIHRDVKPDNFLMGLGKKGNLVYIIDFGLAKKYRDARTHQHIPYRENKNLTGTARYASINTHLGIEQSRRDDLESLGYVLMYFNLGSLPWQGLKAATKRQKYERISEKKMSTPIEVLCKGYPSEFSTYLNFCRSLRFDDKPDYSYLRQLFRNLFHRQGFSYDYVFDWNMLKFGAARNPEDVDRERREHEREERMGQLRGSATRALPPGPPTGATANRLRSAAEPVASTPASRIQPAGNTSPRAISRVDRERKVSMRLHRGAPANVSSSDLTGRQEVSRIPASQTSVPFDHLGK

[19] = molecular target: CDC7/DBF4 (Cell division cycle 7-related protein kinase/Activator of S phase kinase) (Homo sapiens) (UniProt Q9UBU7+O00311); assay: Inhibition of CDC7/Dbf4 (unknown origin) at 10 uM incubated for 60 mins by Kinase-Glo assay; type: protein-complex assay; conditions: in the assay text read “ADP-Glo assay” for “Kinase-Glo assay”
Chain of CDC7/DBF4 (Cell division cycle 7-related protein kinase/Activator of S phase kinase) (Homo sapiens) (O00311 whole entry, looked up): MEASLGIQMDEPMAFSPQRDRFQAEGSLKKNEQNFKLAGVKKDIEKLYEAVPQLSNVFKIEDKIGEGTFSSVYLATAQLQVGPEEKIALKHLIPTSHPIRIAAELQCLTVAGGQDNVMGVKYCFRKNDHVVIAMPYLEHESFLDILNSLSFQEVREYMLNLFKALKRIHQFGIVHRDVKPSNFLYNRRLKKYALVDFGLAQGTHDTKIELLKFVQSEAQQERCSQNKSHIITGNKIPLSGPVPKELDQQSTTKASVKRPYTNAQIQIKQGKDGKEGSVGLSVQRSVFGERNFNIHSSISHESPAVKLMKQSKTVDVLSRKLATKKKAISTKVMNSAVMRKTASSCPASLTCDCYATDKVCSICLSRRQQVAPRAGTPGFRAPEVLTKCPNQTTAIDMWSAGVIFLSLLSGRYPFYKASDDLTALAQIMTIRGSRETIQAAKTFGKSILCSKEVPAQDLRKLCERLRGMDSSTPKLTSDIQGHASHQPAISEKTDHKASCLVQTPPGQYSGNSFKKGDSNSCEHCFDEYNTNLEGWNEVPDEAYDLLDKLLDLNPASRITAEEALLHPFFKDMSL
Chain of CDC7/DBF4 (Cell division cycle 7-related protein kinase/Activator of S phase kinase) (Homo sapiens) (Q9UBU7 whole entry, looked up): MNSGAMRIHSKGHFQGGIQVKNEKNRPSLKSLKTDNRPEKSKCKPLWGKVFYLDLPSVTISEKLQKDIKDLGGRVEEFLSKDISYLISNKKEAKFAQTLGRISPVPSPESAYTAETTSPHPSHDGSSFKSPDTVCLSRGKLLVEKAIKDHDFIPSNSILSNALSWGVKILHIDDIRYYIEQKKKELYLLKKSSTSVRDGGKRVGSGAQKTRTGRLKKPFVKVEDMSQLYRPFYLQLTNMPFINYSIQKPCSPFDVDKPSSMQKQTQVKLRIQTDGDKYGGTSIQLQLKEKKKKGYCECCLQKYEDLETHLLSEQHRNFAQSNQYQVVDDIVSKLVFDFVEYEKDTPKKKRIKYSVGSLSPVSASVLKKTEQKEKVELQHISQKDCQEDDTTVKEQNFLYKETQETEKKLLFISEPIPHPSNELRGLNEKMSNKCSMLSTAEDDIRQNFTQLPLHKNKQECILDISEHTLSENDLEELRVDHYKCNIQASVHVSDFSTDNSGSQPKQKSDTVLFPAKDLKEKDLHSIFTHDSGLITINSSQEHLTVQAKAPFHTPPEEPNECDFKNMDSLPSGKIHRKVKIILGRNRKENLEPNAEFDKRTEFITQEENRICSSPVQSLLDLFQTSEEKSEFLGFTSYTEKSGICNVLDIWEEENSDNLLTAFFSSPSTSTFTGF
How it was run: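 CDC7/DBF4 enzyme, 25 ng/well, with 10 µM ATP (final) and PDKtide substrate. Incubated 60 min at room temperature. ADP-Glo reagent added for 40 min, then detection reagent for 30 min, and luminescence read. Inhibition calculated relative to the no-inhibitor maximum.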

[20] = Inhibition of AcPHF6 peptide aggregation in pH 7.4 phosphate buffer at 20 uM by CD Spectroscopy

In the case of `COc1ccc2c(c1)c(/C=C1\SC(=O)NC1=O)cn2C`, the inhibition [1] is reported as greater than 50%, the IC50 [2] is reported as 0.89 µM and the IC50 [3] is reported as 5.5 µM. The inhibition [4] was “Active”, the inhibition [5] was “Active” and the Papp at 2.5 h [6] was greater than 30.7 nm/s. The Activity [7] was “Toxic”, the Activity [8] was “Non-Toxic” and the Activity [9] was “Non-Toxic”. The inhibition [10] was “Active”, the inhibition [11] was “Active” and the inhibition [12] was 35%. The inhibition [13] was “inactive”, the inhibition [14] was 30% and the inhibition [15] was “Active”. For the same compound, the inhibition [16] was 100%, the inhibition [17] was “inactive” and the inhibition [18] was “inactive”. The inhibition [19] was “inactive” and the inhibition [20] was “Active”.
